Results taken from PMC10237409 (Neuro-Oncology, 2022).
Read-outs that look alike come from different tables or passages of the source.

Tests used:
glioblastoma = conditions: cited from earlier work
orthotopic glioblastoma = conditions: cited from earlier work
[1] = type: in vivo, human
Method in brief: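 Patients took 30 mg/day orally on days 1–4, with salvage resection planned 6–24 h after the day 4 dose. Resected tumour (contrast-enhancing and non-enhancing where possible), CSF and time-matched plasma were collected during surgery. Results were summarised as geometric means. Free tissue concentration and unbound partition coefficient were estimated from plasma protein binding and tissue binding.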

[2] = stated without reference; cited from earlier work
[3] = type: in vivo; conditions: human, plasma, oral, 30 mg/day; for AUC(0-t): GM AUC0-24, plasma; for Cmax: GM Cmax; for Tmax: Median tmax (range)
Method in brief: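 Patients took 30 mg/day orally on days 1–4 before resection. Plasma was sampled at multiple time points through cycle 1 and at surgery, then assayed by LC-MS/MS (High Assay Range). Cmax, tmax, AUC and t½ came from non-compartmental analysis and were summarised as geometric means.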

CCR1 mRNA = CCR1 mRNA in whole blood; type: in vivo, human; conditions: after the fourth preoperative dose, 30 mg/day; mean (SD ± 28.5)
Method in brief: (§1)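 Patients took 30 mg/day orally on days 1–4 before salvage resection. Blood samples for pharmacodynamics were drawn at multiple time points through cycle 1 and at surgery. CCR1 and HEXIM1 expression in blood was measured by RNA-Seq.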

[4] = Safety: treatment-related adverse events; type: in vivo, human
Method in brief: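 AEs were coded with MedDRA 24.0 and graded by NCI CTCAE 5.0. They were reported separately for the preoperative period (30 mg/day days 1–4, until maintenance start) and for postoperative maintenance (45 mg/day 4 days on/24 days off per 28-day cycle, onward). Maintenance continued until progression, unacceptable toxicity or consent withdrawal.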

HEXIM1 mRNA = HEXIM1 mRNA in whole blood; type: in vivo, human; conditions: 72–96 h after the first preoperative dose, 30 mg/day
Method in brief: as §1

[5] = system: advanced cancers, including high-grade gliomas; conditions: 45 mg/day 4 days on/24 days off per 28-day cycle; cited from earlier work
[6] = postoperative maintenance 45 mg/day 4 days on/24 days off, n = 16
[7] = preoperative 30 mg/day days 1–4, n = 20

Cc1sc2c(c1C)C(c1ccc(Cl)cc1)=N[C@@H](CC(=O)Nc1ccc(O)cc1)c1nnc(C)n1-2 [OTX015]
Clinical efficacy (study outcome) (glioblastoma): lack of efficacy
Antitumor activity (orthotopic glioblastoma): showed antitumor activity
Penetration of brain tumor tissue (orthotopic glioblastoma; markedly lower concentrations in peritumoral and distant brain tissue): high penetration of brain tumor tissue

Cn1cc(-c2cc(S(C)(=O)=O)ccc2OCC2CC2)c2ccccc2c1=O [Trotabresib]
Plasma concentration at the time of surgery, GM (% GCV) ([1]; after 30 mg/day days 1–4, n = 19): 1.02 µM
GM free (tissue binding-corrected) trotabresib concentration in brain tissue ([1]; calculated, n = 20, GM (% GCV)): 0.028 µM
CSF concentration, GM (% GCV) ([1]; n = 13): 0.14 µM
Brain tumor tissue concentration, GM (% GCV) ([1]; resected tissue after 30 mg/day days 1–4, n = 20): 0.74 µM
Lipophilicity [2]: high lipophilicity
half-life [3]: 46 h
AUC(0-t) ([3]; cycle 1 day 1, GM (% GCV)): 5.08 µg·h/mL
AUC(0-t) ([3]; cycle 1 day 4, GM (% GCV)): 11.2 µg·h/mL
Cmax ([3]; cycle 1 day 1, GM (% GCV)): 0.392 µg/mL
Cmax ([3]; cycle 1 day 4, GM (% GCV)): 0.72 µg/mL
Tmax ([3]; cycle 1 day 1): 1.5 h
Tmax ([3]; cycle 1 day 4): 1.9 h
Blood levels of CCR1 mRNA, % of baseline levels (CCR1 mRNA): 45.8%
Serious TRAEs ([4]; overall study): No serious TRAEs
Treatment discontinuation due to AEs ([4]; overall study): No patients discontinued treatment due to AEs
Any TRAE, any grade, patients [4, 6]: 100%
Asthenia, grade 3/4 TRAE, number of patients [4, 6]: 1 patient
Thrombocytopenia, grade 3/4 TRAE, number of patients [4, 6]: 5 patients
Dose reduction due to thrombocytopenia, number of patients ([4]; postoperative treatment period, 45 mg/day): 1 patient
Dose interruptions due to AEs, number of patients ([4]; postoperative treatment period, 45 mg/day, thrombocytopenia in 2, pancreatitis in 1): 3 patients
Surgery delayed or canceled due to an AE ([4]; preoperative 30 mg/day days 1–4): No patients
ALT increased, grade 3/4 TRAE, number of patients [4, 7]: 1 patient
Any TRAE, any grade, patients [4, 7]: 60%
Any TRAE, grade 3/4, patients [4, 7]: 10%
Lymphopenia, grade 3/4 TRAE, number of patients [4, 7]: 1 patient
Thrombocytopenia, grade 1/2, patients [4, 7]: 25%
Blood levels of HEXIM1 mRNA versus baseline (HEXIM1 mRNA): increased from baseline in all patients
Prolonged progression-free survival (PFS) in some patients [5]: up to 3 years
